# Rows were chosen to be rich in hits. Some 4.8% of all compounds tested hit in one or more screens of this group.
# STAT1 activator: STAT1 signaling activation. NIH 3T3 STAT1-luciferase reporter, IFN-gamma, luminescence; 100% = IFN-gamma alone, no compound. activation (% of control), % at 5.5 µM. 2.6% of 200,000 active. AID 932;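 active = activation above the screen-wide mean activation plus 3 SD, cut at about 130% in these data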;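 note: raw ratio to IFN-gamma control signal so 100% means no change and 0% no light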
# APP 5UTR inh: APP translation inhibition | AID 1285 | 0.82% of 190,000 active | SH-SY5Y APP 5'UTR-luciferase reporter, luminescence | inhibition, % at 2 µM;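 active = inhibition above a set limit, derived from the sample mean plus 3 SD, cut at about 45% in these data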
# FLuc inh counter: inhibits firefly luciferase, flagging false hits in luciferase inhibition screens; P08659; 1.5% of 200,000 active; ATPLite firefly luciferase biochemical luminescence, 10 min; AID 1006; inhibition, % at 10 µM;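 active = inhibition above about 50% when tested at 10 µM, limit read from the data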
# Target sequence (P08659 whole entry, looked up): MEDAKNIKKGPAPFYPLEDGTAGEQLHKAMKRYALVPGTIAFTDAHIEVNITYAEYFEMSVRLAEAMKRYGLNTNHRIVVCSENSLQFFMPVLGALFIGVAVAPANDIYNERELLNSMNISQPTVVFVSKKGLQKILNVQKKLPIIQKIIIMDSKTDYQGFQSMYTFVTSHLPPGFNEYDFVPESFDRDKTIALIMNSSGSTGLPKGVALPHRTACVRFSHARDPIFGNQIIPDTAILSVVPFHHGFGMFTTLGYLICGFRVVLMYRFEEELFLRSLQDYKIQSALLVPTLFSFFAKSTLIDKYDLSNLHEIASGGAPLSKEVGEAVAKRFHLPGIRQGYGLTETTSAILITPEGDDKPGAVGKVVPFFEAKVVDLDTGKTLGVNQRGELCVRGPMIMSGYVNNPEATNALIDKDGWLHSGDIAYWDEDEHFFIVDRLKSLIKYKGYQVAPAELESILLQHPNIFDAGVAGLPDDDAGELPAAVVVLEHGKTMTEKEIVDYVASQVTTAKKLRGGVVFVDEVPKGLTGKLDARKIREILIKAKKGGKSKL
# FLuc stim CS: firefly luciferase counter-screen for stimulation assays. ATPlite luciferase biochemical, luminescence, 10 min; 0 = ATP-free wells, 1 = DMSO control. activation factor at 10 µM. 200,000 tested, under 10 active. AID 1027;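 active = luciferase activation factor, scaled between plate controls, of at least 2 with compound at 10 µM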
#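 Material: Luciferase/luciferin reagent mix; Doses: test compounds dosed from 2 mM stocks in 100% DMSO; Schedule: 10 min incubation after luciferase reagent addition, room temperature; Measured by: luminescence from luciferase reaction; Read-out: luminescence gain marking luciferase activators.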
# NF-kB neuron act: compounds increasing NF-kB expression in human neuronal cells; NF-kB reporter expression; stronger effect = higher value; fold change at 12.5 µM; 1.6% of 190,000 active; in the data active = fold change above about 3.3
# APP 5'UTR act: activates APP 5'UTR luciferase reporter; SH-SY5Y APP 5'UTR luciferase reporter, luminescence; zero percent = DMSO vehicle wells; activation, % at 2 µM; 1% of 190,000 active; AID 1276;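 active = activation above a set limit, based on mean plus 3 SD of controls, cut at about 140% in these data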
# * marks the source's active call; other numbers are inactive results; . = no result shown.
SMILES,STAT1 activator,APP 5UTR inh,FLuc inh counter,FLuc stim CS,NF-kB neuron act,APP 5'UTR act
Cc1nn2c(COc3ccc(NC(=O)c4ccccc4Cl)cc3)nnc2c2ccccc12,91,-5,47,0.5,0.47,5
C/C(=N\NC(=O)c1ccn[nH]1)c1cn(C)nc1C,129*,-55,54*,0.5,1.8,55
CCC(C)NC(=O)COC(=O)c1oc2ccccc2c1CSc1ccc(Cl)cc1 (stereo not given),101,0,-7,1.1,1,0
COc1ccc(C2=NN3C(C2)c2ccccc2OC3c2cccs2)cc1 (stereo not given),108,-155,-8,1.1,3.8*,155*
COCCCNC(=O)CN(CCc1ccccc1)S(=O)(=O)c1ccc(C)cc1,102,-8,-4,1,1,8
O=c1c2cnn(-c3ccccc3)c2nc(-c2cccs2)n1-c1cccc(Cl)c1,98,0,-4,1,1,0
CCN(CC)S(=O)(=O)c1cccc(-c2nnc(SCc3nc4ccccc4s3)o2)c1,112,-42,0,1,0.83,42
CCOC(=O)C1(CCCc2ccccc2)CCN(C(=O)CN2CCOC2=O)CC1,102,5,-1,1,1.2,-5
CC(=O)c1cnc(Nc2cccc(Cl)c2Cl)s1,136*,-69,-2,1,2,69
COc1ccc(/C=N/N=C(\N)c2nonc2N)cc1,73,-191,52*,0.5,9.4*,191*
Cc1ccc(C(=O)C(C)Sc2nnc(N)s2)cc1 (stereo not given),101,5,-2,1,1.4,-5
O=C(N/N=C/c1cc(Cl)ccc1O)c1ccc(Br)cc1,100,56*,9,0.9,1.4,-56
c1ccc2c(Cn3nnc4ccccc43)cccc2c1,102,0,-4,1,1.3,0
N#Cc1ccc(OCC(=O)N/N=C/C2CC=CCC2)cc1 (stereo not given),103,-11,-5,1.1,1.1,11
Cc1cccc(N2CCN(C(=S)Nc3ccc4nc(N5CCN(C)CC5)cc(C)c4c3)CC2)c1C,102,87*,0,1,1.2,-87
Cc1ccc(NC(=O)CN(C)CC(=O)Nc2cccc(F)c2)cc1S(=O)(=O)N1CCCCCC1,98,-11,-2,1,0.62,11
CCCCCC(=O)NC(=S)Nc1ccccc1C(=O)OC,99,72*,-10,1.1,1,-71
Cc1cc(NC(=O)c2cccc(Oc3ccccc3)c2)n[nH]1,122,-88,71*,0.3,3,88
CCCCc1c(C)c2ccc(OCC(C)=O)cc2oc1=O,133*,-133,1,1,1.9,133
Cc1cccc2[nH]c(CN(C)Cc3nc(CC4CC4)no3)nc12,93,11,-5,1,0.86,-11
CCOC(=O)CS(=O)(=O)c1ccc(O)cc1,112,-4,-6,1.1,0.87,4
O=[N+]([O-])c1cc(S(=O)(=O)N2CCCC2)ccc1N/N=C/c1cccnc1,97,-1,-10,1.1,1.1,1
Cc1ccccc1NC(=O)C(Cl)=C(Cl)Cl,85,1,-8,1.1,1.5,-1
O/C(=C\c1ccc2ccccc2n1)c1ccc(O)cc1O,96,-158,83*,0.2,8.1*,158*
Cc1ccc2nc(-c3ccccc3)cn2c1,23,-3,96*,0,0.96,3
Cc1nnc(SCC2=C(C(=O)O)N3C(=O)C(NC(=O)c4cccc(F)c4F)C3SC2)s1 (stereo not given),92,-27,-8,1.1,1,27
Cc1cc(N/N=C/c2ccccc2O)nc(-c2ccccc2O)n1,95,36,61*,0.4,0.97,-36
COc1ccc(-n2c(C)cc(C3=NNC(=NC4CC4)SC3)c2C)cc1,42,-93,34,0.7,1.3,93
Cc1cc(CNC(=S)Nc2ccc(Br)cc2Cl)nn1C,99,-9,-4,1,1,9

# High-throughput results deposited in PubChem BioAssay by several laboratories.
